Measurements reported in article PMC4765323 (Current topics in medicinal chemistry, 2009).

Assays:
plasma:brain study = type: in vivo, Sprauge Dawley rat; details: male rats, 10 mg/kg i.p.
M2-M5 mAChR = test: functional mAChR selectivity, M2-M5 reported together; type: cell-based, rat
M1 mAChR (M1/CHO cells) = target: T1, M1 mAChR (M1/CHO cells) (Rattus norvegicus, UniProt P08482); test: functional cell-based calcium-mobilization assay, M1/CHO cell line; details: read-out: M1 IC50
T1 sequence (P08482 1-460): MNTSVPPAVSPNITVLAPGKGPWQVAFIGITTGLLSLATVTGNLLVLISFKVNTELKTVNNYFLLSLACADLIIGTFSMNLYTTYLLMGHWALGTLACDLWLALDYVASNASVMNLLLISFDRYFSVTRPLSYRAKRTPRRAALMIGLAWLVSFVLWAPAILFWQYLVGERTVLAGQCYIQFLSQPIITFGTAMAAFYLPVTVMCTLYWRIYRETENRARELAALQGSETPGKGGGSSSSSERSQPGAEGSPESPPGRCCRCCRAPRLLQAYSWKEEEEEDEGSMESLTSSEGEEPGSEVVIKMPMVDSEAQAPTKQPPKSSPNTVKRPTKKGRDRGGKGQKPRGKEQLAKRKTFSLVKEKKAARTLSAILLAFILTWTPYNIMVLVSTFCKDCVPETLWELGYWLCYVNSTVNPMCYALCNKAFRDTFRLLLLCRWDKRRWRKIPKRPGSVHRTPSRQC
Summary of the method: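 Real-time calcium mobilisation in CHO cells expressing M1, with a Z' averaging 0.7. Primary hits from a single-pass library screen were retested in duplicate and counter-screened on mGluR4/CHO cells. IC50 values came from 10-point concentration-response curves run in triplicate, tested in parallel on M4/CHO cells.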

Y381A mutant M1 mAChR = target: T2, Y381A mutant M1 mAChR (Homo sapiens, UniProt P11229, Y381A); test: mutagenesis experiment, Y381A mutant M1; type: cell-based; details: wherein ACh loses affinity
T2 sequence (P11229 1-460 Y381A): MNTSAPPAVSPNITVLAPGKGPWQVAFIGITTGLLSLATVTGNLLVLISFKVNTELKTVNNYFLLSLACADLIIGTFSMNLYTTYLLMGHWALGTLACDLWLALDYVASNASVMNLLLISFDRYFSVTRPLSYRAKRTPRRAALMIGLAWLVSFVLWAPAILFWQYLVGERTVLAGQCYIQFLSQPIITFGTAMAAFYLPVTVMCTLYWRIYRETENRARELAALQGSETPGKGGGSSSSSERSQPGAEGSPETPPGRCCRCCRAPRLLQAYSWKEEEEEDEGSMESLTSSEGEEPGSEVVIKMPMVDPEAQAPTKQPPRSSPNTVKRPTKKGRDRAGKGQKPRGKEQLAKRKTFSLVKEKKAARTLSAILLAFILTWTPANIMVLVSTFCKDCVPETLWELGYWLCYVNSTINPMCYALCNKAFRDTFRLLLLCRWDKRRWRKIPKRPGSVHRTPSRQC

[1] = system: NMDAR currents in hippocampal CA1 pyramidal cells; type: cell-based
[2] = system: pilocarpine-induced seizures; test: pilocarpine-induced seizures in vivo; parameters: species or system mice; details: pilocarpine 280 mg/kg
M1 mAChR = target: T3, M1 mAChR (Homo sapiens, UniProt P11229); test: phosphoinositide; type: cell-based; details: PI hydrolysis, ACh concentration-response curve
T3 sequence (P11229 1-460): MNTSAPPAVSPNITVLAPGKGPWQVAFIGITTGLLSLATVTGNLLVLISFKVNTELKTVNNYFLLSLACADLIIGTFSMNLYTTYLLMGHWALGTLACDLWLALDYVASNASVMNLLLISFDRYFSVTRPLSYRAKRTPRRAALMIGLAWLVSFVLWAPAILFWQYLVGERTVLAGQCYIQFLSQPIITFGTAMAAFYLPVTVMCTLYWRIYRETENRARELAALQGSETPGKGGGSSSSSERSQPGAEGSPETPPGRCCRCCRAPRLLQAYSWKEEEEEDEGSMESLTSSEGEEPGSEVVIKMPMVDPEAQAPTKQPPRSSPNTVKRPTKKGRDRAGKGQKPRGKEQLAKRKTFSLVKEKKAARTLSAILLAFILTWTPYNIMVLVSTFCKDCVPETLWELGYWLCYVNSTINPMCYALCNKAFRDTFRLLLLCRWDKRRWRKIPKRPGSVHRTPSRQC
Summary of the method: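 Phosphoinositide hydrolysis was driven by an ACh concentration-response curve, run with and without several test compound concentrations. Rightward shifts of the ACh curve were fitted by Schild analysis to give a Kd and a slope.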

M1 receptor versus M2-M5 = details: reported for known antagonists, no reference given; cited from earlier work

Row | Molecule | BrainAUC/PlasmaAUC (plasma:brain study) | functional selectivity for M1 versus M2-M5 (M2-M5 mAChR; functional) [fold] | IC50 (M2-M5 mAChR; read-out: M2-M5 IC50, functional, one bound for all of M2-M5) [nM] | inhibition of M2-M5 (M2-M5 mAChR; up to 150 μM in some experiments, concentrations solubility limited) | IC50 (M1 mAChR (M1/CHO cells)) [nM] | antagonism of M1 mAChR responses in Y381A mutant (Y381A mutant M1 mAChR) | block of CCh-potentiated NMDA-evoked current ([1]; 10 μM CCh, 5 μM compound) | effect of compound alone on NMDA-evoked current ([1]; compound alone, no CCh) | seizure count ([2]; compound 10 mg/kg i.p.) | animals that died ([2]; compound 10 mg/kg i.p. after 40 minutes, 2/8 at 24 hours) [%] | Schild slope (M1 mAChR) | M1 selectivity versus M2-M5 (M1 receptor versus M2-M5)
1 | O=C(CCNS(=O)(=O)c1cccc2nsnc12)N1CCN(c2ccncc2)CC1 [VU0255035] | 0.48 | > 75 | > 10000 | little inhibition | 130 | right shifted | completely blocked | no effect | statistically significant effect reducing seizure count | 25 | 0.90 ± 0.08 | –
2 | MT7 (protein, UniProt Q8QGR0 22-86, looked up) Muscarinic toxin 7: LTCVKSNSIWFPTSEDCPDGQNLCFKRWQYISPRMYDFTRGCAATCPKAEYRDVINCCGTDKCNK | – | – | – | – | – | – | – | – | – | – | – | > 1,000 fold
